From ChEMBL document CHEMBL1944548, “Discovery of kinase spectrum selective macrocycle (16E)-14-methyl-20-oxa-5,7,14,26-tetraazatetracyclo[19.3.1.1(2,6).1(8,12)]heptacosa-1(25),2(26),3,5,8(27),9,11,16,21,23-decaene (SB1317/TG02), a potent inhibitor of cyclin dependent kinases (CDKs), Janus kinase 2 (JAK2), and fms-like tyrosine …” (J Med Chem, 2012) come the findings set out here.

The subject of series [1] is Ramos. The series is described as follows: Antitumor activity against human Ramos cells xenografted in po/ip dosed BALB/c nude mouse assessed as tumor growth inhibition. The series is classed as functional, organism-based. The essentials: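 Female BALB/c nude mice implanted sc in right flank with 7 × 10^6 Ramos cells; dosing began 12 days after inoculation at about 200 mm3, n = 8–10/group. Arms: 75 mg/kg po q.d. 2 days on/5 off in MC/Tween, or 15 mg/kg ip q.d.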
Background: Xenograft models place foreign cells or tissue in a host animal.

Series [2] in a line: Volume of distribution at steady state in BALB/c mouse at 5 mg/kg, iv by LC-MS/MS analysis. The following applies: in vivo, read-out: Vdss. Also on record: dose 5 mg/kg, route intravenous. The class given is ADME, organism-based.

The structures appear in SMILES notation.

In the case of `CN1C/C=C/CCOc2cccc(c2)-c2ccnc(n2)Nc2cccc(c2)C1` [ZOTIRACICLIB], the “growth inhibition (GI)” value in series [1] was “Dose-dependent effect”. For the same compound, the Vd in series [2] came out at 23 L/kg.
